Assay results reported in the RNAGym collection of RNA variant scans (doi:10.1126/science.aae0568).
This sample holds only a part of the variants without activity.

B1: tRNA (parent)
chain: GUUCCGUUGGCGUAAUGGUAACGCGUCUCCCUCCUAAGGAGAAGACUGCGGGUUCGAGUCCCGUACGGAACG

Variants of: B1
Assay: yeast fitness relative to wild type (ratio to wild type); higher = fitter; tRNA-Arg(CCU), competitive growth, 37 C, YPD
Summary of the method: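 Gene amplicons from the start population and from each of six end populations were read by 100-nucleotide paired-end sequencing. Those end populations came from pooled Saccharomyces cerevisiae strains carrying tRNA-Arg(CCU) gene variants at the native locus, competed in YPD at 37°C for 24 hours. Fitness relative to wild type was worked out from changes in genotype frequencies. Genotypes needed ≥ 100 starting reads, and estimates < 0.5 were set to 0.5.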
Work on U3C C24U C62U yielded a yeast fitness of 0.725.
With C4U U32C the yeast fitness was 0.944.
U35A A65G C66U gave a yeast fitness of 0.675.
With C5A U13G U32A A42U G52A U54A C60G the yeast fitness was 0.649.
Work on A15U U28C G44A A57G yielded a yeast fitness of no more than 0.5.
Work on U3C C22G A70U yielded a yeast fitness of 0.8.
C5A U35G G41A G56A gave a yeast fitness of no more than 0.5.
Work on U8A C30U A42G A57C yielded a yeast fitness of no more than 0.5.
Variant C5U C34U C49U U53C G67U has a yeast fitness of no more than 0.5.
Work on C24A C33G C34U G58C yielded a yeast fitness of 0.551.
U3A A36G G56A A65C A69C gave a yeast fitness of no more than 0.5.
A43G U47G C55G showed a yeast fitness of 0.636.
In the case of C4U U7C C49G, the yeast fitness is reported as 0.534.
Work on C24A A36U A43C C55A G56A yielded a yeast fitness of no more than 0.5.
With A40G C49U A65C the yeast fitness was 0.941.
Variant G51A G67C has a yeast fitness of 0.857.
With C4G A37U C49A G52A C55U G56A the yeast fitness was 0.688.
With C11U G51A G58A A70C the yeast fitness was no more than 0.5.
With U7A C60G the yeast fitness was 0.561.
For A15U G18C C55U A69C, the yeast fitness was no more than 0.5.
Variant C31U G48A G56U A65G has a yeast fitness of no more than 0.5.
Variant G9A U32C has a yeast fitness of 0.943.
For U19C A40U, the yeast fitness was 0.98.
A40U G44A C61A gave a yeast fitness of 0.511.
C34G G39C U53G G56A showed a yeast fitness of no more than 0.5.
U3C C22A C33A showed a yeast fitness of no more than 0.5.
In the case of C22A C27U A57U, the yeast fitness is reported as no more than 0.5.
U3A G10C A36U A40C A65G gave a yeast fitness of no more than 0.5.
With G6A C31U G41C A42U C66U the yeast fitness was no more than 0.5.
With C22G C62G A65U the yeast fitness was 0.534.
U2A U35A A45C gave a yeast fitness of no more than 0.5.
Variant A14G U19G C46U A57G A70C has a yeast fitness of no more than 0.5.
For U47G C49U, the yeast fitness was 0.682.
U3G C11U A43U A57U C66A gave a yeast fitness of no more than 0.5.
Variant A36C G56C has a yeast fitness of 0.793.
Work on A20G A37G U59A A70C yielded a yeast fitness of no more than 0.5.
G12A A15G C22A gave a yeast fitness of 0.705.
Work on U7G A15C A21C U28A G51A C60U C62U yielded a yeast fitness of 0.653.
A20C C22U showed a yeast fitness of 0.729.
In the case of A15U C31G C33G A42U, the yeast fitness is reported as no more than 0.5.
In the case of U2C C5U C11G U19A C30U G58A, the yeast fitness is reported as no more than 0.5.
Variant G25A C34A U47C has a yeast fitness of no more than 0.5.
Work on C30U C66G yielded a yeast fitness of 0.617.
G12A A40G gave a yeast fitness of 0.871.
Variant C49G G63A C66U has a yeast fitness of 0.524.
Work on G6A U47G U54C yielded a yeast fitness of no more than 0.5.
G6A A20G C24U A40G A43G showed a yeast fitness of no more than 0.5.
With C5G U7A C22U C30A C49G C62G the yeast fitness was no more than 0.5.
U19G C49U G50U showed a yeast fitness of no more than 0.5.
C4U G18C G38A A40C A65G gave a yeast fitness of no more than 0.5.
Variant G39A A69U has a yeast fitness of 1.03.
With G10A C24A C30A C31G A43U U54G C62G the yeast fitness was 0.544.
In the case of C11U A21C A42G C61U, the yeast fitness is reported as no more than 0.5.
G9A A45U C62A gave a yeast fitness of no more than 0.5.
With A20U C55U G67A the yeast fitness was no more than 0.5.
C24A G51C G52C gave a yeast fitness of no more than 0.5.
Work on U2G C27U C55U yielded a yeast fitness of no more than 0.5.
A37G A45U C60U A70G gave a yeast fitness of no more than 0.5.
Variant G17C G68C has a yeast fitness of 0.614.
Work on C27A G41A A45U U59G yielded a yeast fitness of no more than 0.5.
Work on U3C A40G yielded a yeast fitness of 0.929.
For C5G U26A, the yeast fitness was 0.815.
C11A G50C C60U A70C gave a yeast fitness of no more than 0.5.
For U16C C49U A70G, the yeast fitness was 0.581.
With U13C C31A G56C the yeast fitness was 0.57.
U13C A15U C46A A65C gave a yeast fitness of no more than 0.5.
With C27G C31A C33G C49U G58C the yeast fitness was no more than 0.5.
G10C C34G U54C G67U showed a yeast fitness of no more than 0.5.
For A37G G38A C55U U59G, the yeast fitness was no more than 0.5.
A14U G18A A40G C62A showed a yeast fitness of no more than 0.5.
Work on C30A G50C A69U yielded a yeast fitness of no more than 0.5.
With A40C G51A U54A the yeast fitness was no more than 0.5.
In the case of C5U C22U A45G, the yeast fitness is reported as 0.666.
In the case of A14G G44A A57U, the yeast fitness is reported as 0.576.
With C5U C22G C29A A45U the yeast fitness was 0.627.
In the case of G18A G41C, the yeast fitness is reported as 0.658.
C22U A37G showed a yeast fitness of 0.662.
In the case of C4U U19C C29A A70U, the yeast fitness is reported as 0.632.
In the case of U3A A20G C22U G44C, the yeast fitness is reported as no more than 0.5.
In the case of A14U A15G A43C G52A G56A C62G A65G, the yeast fitness is reported as 0.607.
Variant C27G C30U G39C A40U G44C U47A G48A U53C C60A has a yeast fitness of no more than 0.5.
C11U C31U showed a yeast fitness of 0.804.
For A21U G41A, the yeast fitness was 0.727.
